Legend:
[1] = biological target: T1, Solute carrier family 22 member 1 (Homo sapiens, UniProt O15245); assay: (§1) Inhibition of human OCT1 expressed in HEK293 cells assessed as decrease in uptake of ASP+ after 2 mins by fluorescence assay; format: cell-based
T1 sequence (O15245 whole entry): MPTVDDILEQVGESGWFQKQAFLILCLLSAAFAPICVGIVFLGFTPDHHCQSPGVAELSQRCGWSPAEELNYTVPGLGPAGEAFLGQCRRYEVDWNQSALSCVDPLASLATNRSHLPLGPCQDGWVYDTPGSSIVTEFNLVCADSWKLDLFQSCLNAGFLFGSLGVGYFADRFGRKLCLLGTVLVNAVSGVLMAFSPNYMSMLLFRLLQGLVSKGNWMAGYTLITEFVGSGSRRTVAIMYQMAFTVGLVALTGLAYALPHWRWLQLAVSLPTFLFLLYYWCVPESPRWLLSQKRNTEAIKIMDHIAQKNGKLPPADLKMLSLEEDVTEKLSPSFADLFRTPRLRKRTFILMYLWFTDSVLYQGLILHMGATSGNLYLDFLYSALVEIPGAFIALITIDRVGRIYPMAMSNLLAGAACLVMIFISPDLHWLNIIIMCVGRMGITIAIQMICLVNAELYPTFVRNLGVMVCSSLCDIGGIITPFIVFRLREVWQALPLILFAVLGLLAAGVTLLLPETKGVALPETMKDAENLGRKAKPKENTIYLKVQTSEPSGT
Summary of the method: (§2)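 Human OCT1-overexpressing HEK-293 cells (48 h growth, ~90% confluent) were incubated 2 min at 37°C in HBSS with 2 µM ASP+ and serially diluted inhibitor. IC50 was obtained by curve fitting.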

[2] = biological target: T1, Solute carrier family 22 member 1; assay: Inhibition of human OCT1 expressed in HEK293 cells assessed as decrease in uptake of YM155 after 1 min
[3] = biological target: T2, OCT1 (SLC22A1) (Homo sapiens, UniProt O15245); assay: as §1; format: cell-based; details: human, HEK293 cells that express human OCT1, probe ASP+; summary of the method: as §2
T2 sequence (O15245 whole entry): T1 sequence (O15245 whole entry)

[4] = biological target: T1, Solute carrier family 22 member 1; assay: Competitive inhibition of human OCT1 expressed in HEK293 cells assessed as decrease in uptake of ASP+ after 2 mins by Lineweaver-Burk plot analysis; details: hek293, 2 min
[5] = biological target: T1, Solute carrier family 22 member 1; assay: Competitive inhibition of human OCT1 expressed in HEK293 cells assessed as decrease in uptake of ASP+ after 2 mins by Lineweaver-Burk plot analysis; format: cell-based; details: hek293, 2 min
Summary of the method: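 HEK-293 cells stably overexpressing human OCT1 (kept in DMEM, 10% FBS, 75 µg/ml hygromycin B) were grown 48 h to ~90% confluence. They were exposed for 2 min at 37°C to HBSS with serial dilutions of ASP+ plus inhibitor at 4 fixed concentrations. Fluorescence was read at ex 485/em 585 nm. Reciprocal uptake at each inhibitor level was fitted by linear regression.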

[6] = biological target: T1, Solute carrier family 22 member 1; assay: Ratio of Kii for human OCT1-ASP+-inhibitor complex to Kis for human OCT1-inhibitor complex by Lineweaver-Burk plot analysis

Row | Compound | IC50 [1] | other results
1 | COC1=CC(=O)C[C@@H](C)[C@]12Oc1c(Cl)c(OC)cc(OC)c1C2=O [GRISEOFULVIN] | 7.3 µM | –
2 | CCCNCC(O)COc1ccccc1C(=O)CCc1ccccc1 (centres undefined) [PROPAFENONE] | 15.5 µM | –
3 | Oc1c(Cl)cc(Cl)cc1Sc1cc(Cl)cc(Cl)c1O [BITHIONOL] | 2.23 µM | –
4 | CNCCCN1c2ccccc2CCc2ccccc21 [DESIPRAMINE] | 9.18 µM | –
5 | CN(C)CCCN1c2ccccc2CCc2ccccc21 [IMIPRAMINE] | 7.95 µM | –
6 | CCN(CC)CCNC(C(=O)OCCC(C)C)c1ccccc1 (centres undefined) [CAMYLOFIN] | 9.12 µM | –
7 | CN/C(=N/CCSCc1nc[nH]c1C)NC#N [CIMETIDINE] | – | IC50 [2]: 149 µM; inhibition at 2 min [3]: 4.13%
8 | CC(CCc1ccc(O)cc1)NCCc1ccc(O)c(O)c1 (centres undefined) [DOBUTAMINE] | 4.17 µM | –
9 | CCc1nc(N)nc(N)c1-c1ccc(Cl)cc1 [PYRIMETHAMINE] | 13.6 µM | –
10 | Clc1ccc(C(OCCN2CCCCC2)c2ccccc2)cc1 (centres undefined) [CLOPERASTINE] | 14.9 µM | –
11 | COc1ccccc1OCCNCC(O)COc1cccc2[nH]c3ccccc3c12 (centres undefined) [CARVEDILOL] | 3.4 to 3.43 µM | –
12 | COc1cc2nc(N(C)CCCNC(=O)C3CCCO3)nc(N)c2cc1OC (centres undefined) [ALFUZOSIN] | 14.9 µM | –
13 | CCN(CC)C(C)CN1c2ccccc2Sc2ccccc21 (centres undefined) [ETHOPROPAZINE] | 20.5 µM | inhibition (INH) [4]: Active; inhibition (INH) [5]: Active
14 | Cc1cc(C(C#N)c2ccc(Cl)cc2)c(Cl)cc1NC(=O)c1cc(I)cc(I)c1O (centres undefined) [CLOSANTEL] | 3 µM | –
15 | COc1ccc2c(c1)[C@]13CCCC[C@@H]1[C@H](C2)N(C)CC3 [DEXTROMETHORPHAN] | 10.5 µM | –
16 | CN(C)CCC=C1c2ccccc2COc2ccccc21 [DOXEPIN] | 11.2 µM | –
17 | CC(=O)N1CCN(c2ccc(OCC3COC(Cn4ccnc4)(c4ccc(Cl)cc4Cl)O3)cc2)CC1 (centres undefined) [KETOCONAZOLE] | 2.6 µM | –
18 | Nc1c2c(nc3ccccc13)CCCC2 [TACRINE] | 21.7 µM | inhibition (INH) [4]: Active; inhibition (INH) [5]: Active
19 | N=C(N)N/N=C/c1c(Cl)cccc1Cl [GUANABENZ] | 4.85 µM | –
20 | Clc1cccc(Cl)c1N=C1NCCN1 [CLONIDINE] | 19 µM | –
21 | Oc1ccc(Cl)cc1Cc1cc(Cl)ccc1O [DICHLOROPHEN] | 8.41 µM | –
22 | CCN(CC)CCOCCOC(=O)C1(c2ccccc2)CCCC1 [CARBETAPENTANE] | 1.55 to 1.6 µM | –
23 | CCN(CC)CCNC(=O)c1c(C)[nH]c(/C=C2\C(=O)Nc3ccc(F)cc32)c1C [SUNITINIB] | 6.1 µM | –
24 | c1ccc(CC2NCCc3ccccc32)cc1 (centres undefined) | 82.1 µM | inhibition (INH) [5]: Active
25 | Clc1ccccc1C(c1ccccc1)(c1ccccc1)n1ccnc1 [CLOTRIMAZOLE] | 12 µM | –
26 | Cc1ncc(C[n+]2csc(CCO)c2C)c(N)n1 [THIAMINE ION] | 4350 µM | Ratio [6]: 95.6; inhibition at 2 min [3]: -1.5%

From ChEMBL document CHEMBL4007438, “Discovery of Competitive and Noncompetitive Ligands of the Organic Cation Transporter 1 (OCT1; SLC22A1)” (J Med Chem, 2017)
